# High-throughput results from PubChem BioAssay.
# A selection: hits, their analogues and other compounds. The true share with any hit is near 2%.
# T cruzi inh – T. cruzi replication inhibition; T. cruzi beta-gal in NIH3T3, luminescence, 90 h; inhibition, % (test concentration not listed); 300,000 tested, 1.4% active;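 active means mean inhibition across valid replicates above about 55%, limit read from the data; inconclusive means mean below that limit but half or more replicates reach it; inactive means mean below it, under half of replicates reach it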;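 further: signal also drops with host cell toxicity which is not excluded here; 0% = plate median of DMSO wells and 100% = zero luminescence signal; higher percent means less beta-gal luminescence so fewer parasites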
#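 System: Mouse NIH/3T3 fibroblasts infected with β-gal-expressing T. cruzi Tulahuen C4 | Quantity: NIH/3T3 cells, 5,000 per well | Reagent: 5000 reporter trypomastigotes per well | Dosing: Compound pinned at 50 nL/well, DMSO | Schedule: 3 h host attachment, then at least 90 h co-culture | Detection: GalScreen luminescence, 60 min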
# HIF act – HIF pathway transcriptional activation; U2OS HRE-luciferase reporter, luminescence; normalized: DMSO 0%, desferrioxamine 100%; activation, % at 7.5 µM (by protocol); 300,000 tested, 0.32% active; AID 1910;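 active means mean activation of at least 10% of the iron chelator positive control signal, with at least half of replicates also reaching 10%; inconclusive means mean and replicate majority disagree about reaching 10%; inactive means mean and most replicates under 10%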
# AI-2 QS modul – modulators of Vibrio harveyi AI-2 quorum sensing system. Vibrio harveyi JMH597 AI-2 luminescence/OD600 ratio, 9 h; active compounds read low; strain lacks LuxN and CqsS sensors; 0 = neutral-control median. activity change, % at 7.5 µM. 300,000 tested, 0.4% active. AID 2094; in the data active means activity change below about -75%, passing the limit was not always enough; inconclusive means no clear call, values can overlap the other calls;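 further: luminescence divided by OD600 gain over 9 h not by final OD600 alone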
# ARNT-TACC3 inh – ARNT/TACC3 interaction disruption | inhibition, % at 9.99 µM | AlphaScreen His-ARNT PAS-B/GST-TACC3 binding, luminescence; TACC3 fragment carries E629A point mutation | 390,000 tested, 0.66% active | Q9Y6A5;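 active means mean inhibition of replicates at least 50% and at least half of replicates each reaching 50%; inconclusive means half or more replicates reach 50% but mean below 50%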;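 further: 0% = complete ARNT plus TACC3 wells and 100% = ARNT alone without TACC3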
# * = called active by the depositor; u = inconclusive; x = no result given.
SMILES,T cruzi inh,HIF act,AI-2 QS modul,ARNT-TACC3 inh
Cc1c(Nc2nc(-c3ccc(Cl)cc3)cs2)c(=O)n(-c2ccccc2)n1C,19,0,-86*,-1
CN(C)CCCNC(=O)c1ccc(-c2nc(-c3ccc(Cl)cc3)cs2)cc1,65*,-7,8,8
COc1ccc(OC)c(Nc2cc3ccccc3c(=O)[nH]2)c1,-21,-3,20,38*
CCCNC(=O)N1[C@H](CO)[C@@H]2c3ccccc3N(C(=O)c3ccc(F)cc3)C[C@@H]21,x,x,x,8
CCOC(=O)c1sc(NC(=O)c2ccco2)nc1C,x,x,12,-7
CC(=O)NC(c1ccco1)c1ccc2cccnc2c1O (centres undefined),45,9,-20,63*
C=CCn1cc(/C=C/c2cc[n+](C)cc2)c2ccccc21,55*,2,-4,35
Oc1ccc(CNc2ccccc2)c2cccnc12,-6,1,21,48*
Clc1ccc(OCCn2ccnc2)c2ccccc12,70*,0,47,1
C/C(Cn1nnc([N+](=O)[O-])n1)=N\NC(=O)c1ccc(C)cc1,49,4,15,-1
CCN(c1ccccc1)S(=O)(=O)c1ccc(Cl)c(NC(=O)CN2CCCCCC2)c1,60*,-1,18,-2
O=P(CCCCCCCCCP(=O)(c1ccccc1)c1ccccc1)(c1ccccc1)c1ccccc1,61*,0,3,-1
Cc1cc(C)cc(Nc2ccc([N+](=O)[O-])nc2[N+](=O)[O-])c1,67*,0,18,1
Cc1nn2c(NCCCN(C)C)c3c(nc2c1-c1ccccc1)CCC3,69*,0,11,5
O=C(C[n+]1cccc(C(=O)N/N=C/c2ccc(Br)cc2)c1)c1ccccc1,x,x,x,24
CCN(Cc1ccccc1)S(=O)(=O)c1ccc(C(=O)Nc2nnc(C3CC3)o2)cc1,49,0,60,33
O=C(O)/C=C/C(=O)Nc1ccc(O)cc1,-4,0,17,54*
C[C@@H]1CCCCO[C@H](CN(C)CC2CCCCC2)[C@@H](C)CN([C@H](C)CO)C(=O)c2cc(NS(=O)(=O)c3ccccc3)ccc2O1,x,x,x,-1
O=C(NCc1ccncc1)C(=O)N/N=C/c1ccc(OCc2ccccc2)cc1,3,2,7,-6
Cc1ccc(NC(=S)N/C(=N/S(=O)(=O)c2ccccc2)c2ccccc2)cc1,-24,10*,49,3
Cc1cc(C(=O)O)ccc1N/C=C1\CCCC(C)C1=O (centres undefined),-14,1,11,-3
COc1cccc(N/N=C/c2cccc(Br)c2O)c1,65*,1,10,4
O=C1C=CC(=O)c2c(O)c(CO)c(CO)c(O)c21,x,x,x,12*
COc1ccc(S(=O)(=O)Nc2ccc3c(c2)C(=O)N(C)C[C@H](OC)[C@@H](C)CN[C@H](C)CO3)cc1,x,x,x,4
CO[C@@H]1CN(C)C(=O)c2ccc(NS(=O)(=O)C3CCCCC3)cc2OC[C@H](C)NC[C@H]1C,x,x,x,-4
SMILES,T cruzi inh,HIF act,AI-2 QS modul,ARNT-TACC3 inh
CCC(=O)N1C[C@H](C)[C@@H](OC)CN(C)C(=O)c2ccc(NC(=O)c3ccccc3)cc2OC[C@@H]1C,x,x,x,2
Cc1nc2ccccn2c1C(=O)N/N=C/c1ccc([N+](=O)[O-])o1,71*,0,u,2
COc1ccc(S(=O)(=O)Nc2ccc3c(c2)C(=O)N([C@@H](C)CO)C[C@H](C)[C@@H](CN(C)S(=O)(=O)c2ccc(C)cc2)O3)cc1,x,x,x,29
COc1ccc(-c2cnc3c(c2)C(=O)N([C@@H](C)CO)C[C@H](C)[C@@H](CN(C)C)O3)cc1,x,x,x,6
c1ccc(Nc2cccc(Nc3ccccc3)c2)cc1,65*,-1,-1,7
O=C(N/N=C/c1ccccn1)c1ccc(Br)o1,-5,-1,51,69*
O=C(Nc1nnc(C2=COCCO2)o1)C1CCCCC1,-9,-1,25,50*
C[C@H]1CCCCO[C@@H](CN(C)C(=O)Nc2ccc(C(F)(F)F)cc2)[C@@H](C)CN([C@@H](C)CO)C(=O)c2cc(NC(=O)Nc3ccc(C(F)(F)F)cc3)ccc2O1,x,x,x,9
COc1ccc(NC(=S)NC(NC(=O)c2cccc(C)c2)C(Cl)(Cl)Cl)c([N+](=O)[O-])c1 (centres undefined),x,x,x,4
Cc1ccc2nc(Cl)c3cc(C(=O)NCCCN4CCCC4)sc3c2c1,68*,0,13,14
O=S(=O)(c1ccccc1)c1nc(-c2cccs2)oc1NCCCn1ccnc1,-2,0,0,10
CCCc1cc(NCc2ccccn2)n2nc(C)c(-c3ccccc3)c2n1,55*,0,x,3
COc1cc(OC)c(OC)cc1CN1CCCC(C(=O)N2CCCCC2)C1 (centres undefined),42,0,14,-7
COCCCNc1c2c(nc3nnnn13)CCCC2,-8,0,28,-5
CCCCN(C)S(=O)(=O)c1ccc(C(=O)N(CCN(C)C)c2nc3ccc(C)cc3s2)cc1,65*,1,11,x
COc1cccc(NC(=O)C[C@H]2CC[C@@H]3[C@H](COc4ccc(NC(=O)c5ccccc5F)cc4C(=O)N3C)O2)c1,x,x,x,13
S=c1nc[nH]c2nc[nH]c12,u,3,-154*,0
COc1ccc(C(=O)O)cc1S(=O)(=O)N1CCCc2ccccc21,-6,-1,0,11*
C[C@@H]1CCCCO[C@@H](CN(C)C(=O)Nc2cccc3ccccc23)[C@@H](C)CN([C@H](C)CO)C(=O)c2cc(NC(=O)Nc3ccc4c(c3)OCO4)ccc2O1,x,x,x,-6
CCC(=O)Nc1ccc2c(c1)OC[C@@H](C)N(C(=O)CN(C)C)C[C@@H](C)[C@@H](OC)CN(C)C2=O,x,x,x,-2
CO[C@@H]1CN(C)C(=O)c2ccc(NC(=O)C3CCCCC3)cc2OC[C@@H](C)N(Cc2nccs2)C[C@H]1C,x,x,x,-6
CCN(CC)S(=O)(=O)c1ccc2c(c1)c(=O)c(C(=O)NCCN(C)CCc1ccccc1)cn2C,56*,0,33,x
C[C@@H]1CN([C@H](C)CO)S(=O)(=O)c2ccc(C#CC3CC3)cc2O[C@@H]1CN(C)C(=O)c1ccccn1,x,x,x,-13
CC(C)C(=O)NNC(=O)c1ccccn1,-2,0,39,51*
CN(C)c1cccc(NC2=CC(=[N+]3CCOCC3)CC(C)(C)C2)c1,11,0,25,2
CO[C@H]1CN(C)C(=O)c2cc(NS(=O)(=O)c3cn(C)cn3)ccc2OC[C@@H](C)N(Cc2cccc(F)c2)C[C@H]1C,x,x,x,5
COc1ccc(CN(C)C[C@H]2Oc3ccc(NC(=O)NC(C)C)cc3C(=O)N([C@H](C)CO)C[C@H]2C)cc1,x,x,x,2
